Columns and labels:
[1] = molecular target: Ribosomal protein S6 kinase alpha-3 (Homo sapiens) (UniProt P51812); experiment: Inhibition of human recombinant RSK2 at 500 nM in presence of ATP by radiometric assay relative to control
[2] = molecular target: T1, Mitogen-activated protein kinase kinase kinase 7 (Homo sapiens) (UniProt O43318); experiment: Inhibition of human recombinant TAK1 at 500 nM related to control ULK1
T1 sequence (whole entry): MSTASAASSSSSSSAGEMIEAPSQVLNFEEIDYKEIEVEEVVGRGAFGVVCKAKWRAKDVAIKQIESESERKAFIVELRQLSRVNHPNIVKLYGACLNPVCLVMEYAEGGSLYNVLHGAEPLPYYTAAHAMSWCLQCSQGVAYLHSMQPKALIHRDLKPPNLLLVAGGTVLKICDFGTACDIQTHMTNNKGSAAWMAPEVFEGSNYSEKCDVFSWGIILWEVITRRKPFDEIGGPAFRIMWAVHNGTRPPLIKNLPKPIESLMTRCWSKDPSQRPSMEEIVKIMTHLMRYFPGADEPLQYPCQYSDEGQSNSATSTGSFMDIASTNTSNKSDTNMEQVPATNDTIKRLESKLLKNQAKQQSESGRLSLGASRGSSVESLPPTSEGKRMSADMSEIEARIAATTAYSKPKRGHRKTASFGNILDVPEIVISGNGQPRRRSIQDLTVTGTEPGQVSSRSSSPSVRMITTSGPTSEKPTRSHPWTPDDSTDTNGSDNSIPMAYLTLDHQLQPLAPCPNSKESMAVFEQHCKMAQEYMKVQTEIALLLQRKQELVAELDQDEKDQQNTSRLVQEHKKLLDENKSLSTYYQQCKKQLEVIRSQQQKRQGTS

[3] = molecular target: Serine/threonine-protein kinase pim-3 (Homo sapiens) (UniProt Q86V86); experiment: Inhibition of human recombinant PIM3 at 15 nM in presence of ATP by radiometric assay relative to control
[4] = molecular target: T2, Serine/threonine-protein kinase BRSK2 (Homo sapiens) (UniProt Q8IWQ3); experiment: Inhibition of human recombinant BRSK2 at 15 nM in presence of ATP by radiometric assay relative to control
T2 sequence (whole entry): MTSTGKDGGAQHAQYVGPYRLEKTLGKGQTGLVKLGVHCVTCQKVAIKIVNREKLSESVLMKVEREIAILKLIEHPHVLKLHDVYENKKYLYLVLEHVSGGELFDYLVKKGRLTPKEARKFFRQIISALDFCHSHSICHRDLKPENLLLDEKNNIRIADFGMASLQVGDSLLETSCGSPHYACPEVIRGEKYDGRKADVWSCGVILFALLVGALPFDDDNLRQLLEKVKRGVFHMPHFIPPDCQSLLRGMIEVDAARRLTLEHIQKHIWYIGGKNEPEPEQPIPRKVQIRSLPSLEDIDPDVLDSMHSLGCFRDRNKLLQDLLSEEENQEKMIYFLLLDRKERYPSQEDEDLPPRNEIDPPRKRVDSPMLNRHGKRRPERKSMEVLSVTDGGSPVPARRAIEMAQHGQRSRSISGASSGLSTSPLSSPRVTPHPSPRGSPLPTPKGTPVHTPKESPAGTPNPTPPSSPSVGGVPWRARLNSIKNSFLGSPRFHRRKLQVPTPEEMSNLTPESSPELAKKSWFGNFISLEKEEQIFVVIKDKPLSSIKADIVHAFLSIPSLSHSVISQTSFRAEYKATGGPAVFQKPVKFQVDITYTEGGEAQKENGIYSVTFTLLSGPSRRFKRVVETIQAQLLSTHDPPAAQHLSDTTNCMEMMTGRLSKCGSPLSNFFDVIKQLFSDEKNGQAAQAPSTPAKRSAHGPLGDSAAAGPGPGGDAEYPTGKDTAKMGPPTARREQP
Outline: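 Recombinant human kinase panel (327 kinases) run as radiometric activity assays, each kinase in duplicate at one compound concentration. Activity remaining expressed relative to vehicle control; percent inhibition taken as 100% minus % activity remaining.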

[5] = molecular target: T3, Serine/threonine-protein kinase tousled-like 1 (Homo sapiens) (UniProt Q9UKI8); experiment: Inhibition of human recombinant TLK1 at 15 nM in presence of ATP by radiometric assay relative to control
T3 sequence (whole entry): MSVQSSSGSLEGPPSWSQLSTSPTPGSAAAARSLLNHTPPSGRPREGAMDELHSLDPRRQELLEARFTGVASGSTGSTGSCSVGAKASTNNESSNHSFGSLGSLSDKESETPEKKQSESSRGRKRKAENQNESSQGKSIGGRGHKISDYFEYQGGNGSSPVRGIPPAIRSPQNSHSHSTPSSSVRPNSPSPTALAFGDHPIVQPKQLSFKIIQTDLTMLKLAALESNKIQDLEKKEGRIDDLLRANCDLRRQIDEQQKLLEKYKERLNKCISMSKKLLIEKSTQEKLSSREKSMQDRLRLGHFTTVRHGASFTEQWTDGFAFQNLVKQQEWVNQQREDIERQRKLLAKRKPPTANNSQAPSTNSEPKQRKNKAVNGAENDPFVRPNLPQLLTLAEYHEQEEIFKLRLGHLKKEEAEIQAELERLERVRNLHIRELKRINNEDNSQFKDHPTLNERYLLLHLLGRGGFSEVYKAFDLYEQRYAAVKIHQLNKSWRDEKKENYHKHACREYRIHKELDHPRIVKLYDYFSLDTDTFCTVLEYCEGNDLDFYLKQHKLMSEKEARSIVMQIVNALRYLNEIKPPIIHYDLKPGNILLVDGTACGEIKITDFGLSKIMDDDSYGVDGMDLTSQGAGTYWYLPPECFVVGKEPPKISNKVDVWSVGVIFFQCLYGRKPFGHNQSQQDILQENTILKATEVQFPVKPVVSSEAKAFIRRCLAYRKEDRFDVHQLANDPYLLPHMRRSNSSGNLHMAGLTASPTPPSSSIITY

[6] = molecular target: Serine-protein kinase ATM (Homo sapiens) (UniProt Q13315); experiment: Inhibition of human recombinant ATM at 15 nM in presence of ATP by radiometric assay relative to control
Serine-protein kinase ATM (Homo sapiens), sequence (Q13315 whole entry): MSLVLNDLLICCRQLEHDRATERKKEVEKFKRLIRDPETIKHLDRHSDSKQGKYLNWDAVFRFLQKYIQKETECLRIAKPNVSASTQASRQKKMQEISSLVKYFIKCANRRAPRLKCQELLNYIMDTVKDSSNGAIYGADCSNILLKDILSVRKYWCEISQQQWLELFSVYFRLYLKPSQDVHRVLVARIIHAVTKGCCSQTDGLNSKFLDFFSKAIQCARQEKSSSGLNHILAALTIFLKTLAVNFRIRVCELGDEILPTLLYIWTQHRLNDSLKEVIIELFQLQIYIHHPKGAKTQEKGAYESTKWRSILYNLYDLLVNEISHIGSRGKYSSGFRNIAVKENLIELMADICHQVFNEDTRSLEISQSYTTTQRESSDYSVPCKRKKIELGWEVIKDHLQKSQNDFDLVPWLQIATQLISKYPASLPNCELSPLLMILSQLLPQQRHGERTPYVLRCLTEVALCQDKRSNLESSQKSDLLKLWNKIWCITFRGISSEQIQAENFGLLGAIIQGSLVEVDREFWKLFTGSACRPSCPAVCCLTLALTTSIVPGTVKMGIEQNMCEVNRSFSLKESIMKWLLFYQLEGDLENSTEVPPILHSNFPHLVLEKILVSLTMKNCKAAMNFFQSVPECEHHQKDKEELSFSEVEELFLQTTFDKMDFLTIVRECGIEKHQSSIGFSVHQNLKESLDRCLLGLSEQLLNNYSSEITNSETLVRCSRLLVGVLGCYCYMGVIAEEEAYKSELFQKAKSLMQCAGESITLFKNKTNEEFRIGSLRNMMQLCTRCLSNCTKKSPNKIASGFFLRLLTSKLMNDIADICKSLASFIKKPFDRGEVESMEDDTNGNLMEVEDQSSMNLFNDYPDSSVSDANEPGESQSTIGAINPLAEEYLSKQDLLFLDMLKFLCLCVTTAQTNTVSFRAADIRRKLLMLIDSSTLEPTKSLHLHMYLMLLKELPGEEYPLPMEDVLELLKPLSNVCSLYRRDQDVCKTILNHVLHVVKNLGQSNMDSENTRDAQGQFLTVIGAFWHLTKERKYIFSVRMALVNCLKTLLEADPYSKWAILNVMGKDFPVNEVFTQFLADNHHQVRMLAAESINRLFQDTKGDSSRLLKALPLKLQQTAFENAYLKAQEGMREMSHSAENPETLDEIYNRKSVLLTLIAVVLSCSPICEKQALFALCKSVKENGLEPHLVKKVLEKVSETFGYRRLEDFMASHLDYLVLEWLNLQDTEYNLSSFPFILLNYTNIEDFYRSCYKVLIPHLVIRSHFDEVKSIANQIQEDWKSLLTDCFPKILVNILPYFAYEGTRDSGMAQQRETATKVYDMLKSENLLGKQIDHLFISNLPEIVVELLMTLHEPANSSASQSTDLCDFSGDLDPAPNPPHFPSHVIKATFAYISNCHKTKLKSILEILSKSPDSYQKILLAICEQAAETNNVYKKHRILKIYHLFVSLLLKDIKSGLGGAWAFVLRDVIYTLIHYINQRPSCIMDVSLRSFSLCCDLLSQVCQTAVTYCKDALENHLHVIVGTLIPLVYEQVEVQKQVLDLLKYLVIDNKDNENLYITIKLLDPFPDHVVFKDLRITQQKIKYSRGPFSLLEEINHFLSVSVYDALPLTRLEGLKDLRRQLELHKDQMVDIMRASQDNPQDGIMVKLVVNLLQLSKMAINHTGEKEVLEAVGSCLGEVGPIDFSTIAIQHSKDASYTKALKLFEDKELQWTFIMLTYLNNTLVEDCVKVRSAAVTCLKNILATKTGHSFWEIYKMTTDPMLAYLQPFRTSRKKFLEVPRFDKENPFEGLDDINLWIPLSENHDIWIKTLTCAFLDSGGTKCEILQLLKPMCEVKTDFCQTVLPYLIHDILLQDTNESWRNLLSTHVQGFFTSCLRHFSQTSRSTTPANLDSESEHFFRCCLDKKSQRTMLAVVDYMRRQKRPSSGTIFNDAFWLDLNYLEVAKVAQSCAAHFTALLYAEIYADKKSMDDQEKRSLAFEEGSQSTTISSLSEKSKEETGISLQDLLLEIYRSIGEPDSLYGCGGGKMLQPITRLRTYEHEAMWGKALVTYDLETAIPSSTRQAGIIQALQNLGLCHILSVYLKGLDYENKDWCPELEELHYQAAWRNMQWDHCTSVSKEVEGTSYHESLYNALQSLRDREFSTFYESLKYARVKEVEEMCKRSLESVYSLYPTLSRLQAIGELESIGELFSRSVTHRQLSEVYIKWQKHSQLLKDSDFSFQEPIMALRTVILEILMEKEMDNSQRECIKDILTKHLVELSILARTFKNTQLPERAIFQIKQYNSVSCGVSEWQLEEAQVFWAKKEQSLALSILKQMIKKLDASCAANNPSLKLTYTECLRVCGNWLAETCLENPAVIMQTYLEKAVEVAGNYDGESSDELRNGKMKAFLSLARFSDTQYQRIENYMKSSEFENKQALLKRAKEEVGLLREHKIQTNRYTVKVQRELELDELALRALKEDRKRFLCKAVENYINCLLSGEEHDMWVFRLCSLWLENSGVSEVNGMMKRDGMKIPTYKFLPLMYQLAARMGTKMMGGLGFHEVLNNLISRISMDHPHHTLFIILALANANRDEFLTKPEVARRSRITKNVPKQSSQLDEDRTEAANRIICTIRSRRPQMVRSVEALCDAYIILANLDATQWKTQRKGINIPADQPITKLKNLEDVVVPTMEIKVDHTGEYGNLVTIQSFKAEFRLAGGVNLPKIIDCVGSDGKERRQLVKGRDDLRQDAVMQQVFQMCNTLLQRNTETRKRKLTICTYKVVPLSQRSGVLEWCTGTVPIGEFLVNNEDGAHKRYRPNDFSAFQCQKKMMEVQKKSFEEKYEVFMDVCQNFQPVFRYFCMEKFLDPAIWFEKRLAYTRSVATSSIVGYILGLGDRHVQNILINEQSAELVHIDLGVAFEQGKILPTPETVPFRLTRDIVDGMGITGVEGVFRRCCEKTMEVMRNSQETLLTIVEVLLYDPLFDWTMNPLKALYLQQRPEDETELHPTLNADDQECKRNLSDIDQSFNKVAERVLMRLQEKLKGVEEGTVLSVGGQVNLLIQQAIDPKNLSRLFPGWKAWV
Outline: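 Panel of 327 recombinant human kinases, each assayed in vitro by radiometric activity assay in duplicate at a single inhibitor concentration per compound, chosen with reference to its ULK1 inhibition. Activity remaining was expressed as percent of vehicle control, and percent inhibition was calculated as 100 minus percent activity remaining.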

Ribosomal protein S6 kinase alpha-3 (Homo sapiens), sequence (P51812 whole entry): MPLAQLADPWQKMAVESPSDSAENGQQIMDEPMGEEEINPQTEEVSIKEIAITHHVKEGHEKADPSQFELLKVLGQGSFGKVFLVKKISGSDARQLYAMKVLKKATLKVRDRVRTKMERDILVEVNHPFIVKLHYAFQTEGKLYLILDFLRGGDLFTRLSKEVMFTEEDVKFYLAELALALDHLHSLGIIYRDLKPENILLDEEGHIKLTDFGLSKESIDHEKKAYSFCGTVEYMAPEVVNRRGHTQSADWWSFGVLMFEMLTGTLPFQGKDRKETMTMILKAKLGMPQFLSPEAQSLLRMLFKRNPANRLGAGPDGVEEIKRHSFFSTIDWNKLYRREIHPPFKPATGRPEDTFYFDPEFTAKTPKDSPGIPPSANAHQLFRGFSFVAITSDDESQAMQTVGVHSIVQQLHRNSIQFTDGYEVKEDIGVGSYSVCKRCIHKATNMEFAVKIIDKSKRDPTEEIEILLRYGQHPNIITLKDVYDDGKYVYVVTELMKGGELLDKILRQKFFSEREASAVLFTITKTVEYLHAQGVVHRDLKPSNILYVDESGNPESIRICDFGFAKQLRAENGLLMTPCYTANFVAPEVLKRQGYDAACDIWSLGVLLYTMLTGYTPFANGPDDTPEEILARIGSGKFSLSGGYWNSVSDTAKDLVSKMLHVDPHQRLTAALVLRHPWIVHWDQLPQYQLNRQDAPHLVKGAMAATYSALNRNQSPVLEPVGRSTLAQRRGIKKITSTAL

inhibition [1] [%] | fold change (FC) [2] | inhibition [3] [%] | inhibition [4] [%] | inhibition [5] [%] | inhibition [6] [%] | Compound
37 | 0.03 |  |  |  |  | CNC(=O)c1ccccc1Oc1nc(Nc2cc(OC)c(OC)c(OC)c2)ncc1Br
 |  | 2 | 25 | 0 | 6 | CC(C)[C@H](NC(=O)c1cc(-c2cnn3cc(-c4ccc(OCCN5CCCCC5)cc4)cnc23)cs1)C(F)(F)F
